The results in this text go back to ChEMBL document CHEMBL2151034, “Synthesis, biological evaluation and molecular docking studies of 3-(triazolyl)-coumarin derivatives: effect on inducible nitric oxide synthase” (Eur J Med Chem, 2012).

The structures appear in SMILES notation. The source made the active and inactive calls. The rule behind the calls is not given here. Where only a bound is given, the exact number is not on record here.

In series [1] the target is T1, Nitric oxide synthase 3 (Rattus norvegicus) (UniProt Q62600).
T1 sequence (whole entry): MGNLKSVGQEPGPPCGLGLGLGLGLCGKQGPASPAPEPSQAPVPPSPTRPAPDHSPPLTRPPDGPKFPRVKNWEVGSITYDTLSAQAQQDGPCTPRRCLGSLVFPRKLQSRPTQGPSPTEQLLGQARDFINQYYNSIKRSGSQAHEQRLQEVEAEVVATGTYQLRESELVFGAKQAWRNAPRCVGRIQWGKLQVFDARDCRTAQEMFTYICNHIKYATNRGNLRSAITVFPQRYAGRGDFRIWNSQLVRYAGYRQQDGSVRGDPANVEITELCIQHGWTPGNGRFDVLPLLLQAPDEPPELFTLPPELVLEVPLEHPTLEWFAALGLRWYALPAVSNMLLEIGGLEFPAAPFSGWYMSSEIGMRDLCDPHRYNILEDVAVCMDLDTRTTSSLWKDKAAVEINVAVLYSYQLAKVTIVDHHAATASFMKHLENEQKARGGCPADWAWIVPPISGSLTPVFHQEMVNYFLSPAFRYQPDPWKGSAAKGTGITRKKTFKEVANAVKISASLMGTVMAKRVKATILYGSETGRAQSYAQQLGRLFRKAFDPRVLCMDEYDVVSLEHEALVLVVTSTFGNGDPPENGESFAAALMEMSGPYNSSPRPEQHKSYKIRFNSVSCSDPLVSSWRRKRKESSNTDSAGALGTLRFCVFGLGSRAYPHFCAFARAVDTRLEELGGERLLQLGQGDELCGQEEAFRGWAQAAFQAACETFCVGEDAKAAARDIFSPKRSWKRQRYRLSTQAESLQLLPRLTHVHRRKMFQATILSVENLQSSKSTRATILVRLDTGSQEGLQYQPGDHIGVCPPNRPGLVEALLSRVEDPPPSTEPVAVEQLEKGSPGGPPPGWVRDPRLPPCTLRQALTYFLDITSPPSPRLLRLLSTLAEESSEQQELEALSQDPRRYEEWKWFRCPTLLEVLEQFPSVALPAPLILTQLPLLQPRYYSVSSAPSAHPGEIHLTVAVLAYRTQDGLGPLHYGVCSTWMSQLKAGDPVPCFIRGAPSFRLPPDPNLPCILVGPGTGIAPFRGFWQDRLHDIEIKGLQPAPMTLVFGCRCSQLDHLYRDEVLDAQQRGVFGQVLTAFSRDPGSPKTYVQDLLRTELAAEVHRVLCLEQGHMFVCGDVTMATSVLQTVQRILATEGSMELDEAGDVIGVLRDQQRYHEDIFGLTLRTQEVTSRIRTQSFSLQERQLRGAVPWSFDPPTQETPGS
Nature of the series: Inhibition of eNOS in rat PMEC assessed as reduction in nitrite level at 100 uM after 48 hrs by Griess method. In a few lines:
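Primary microvascular endothelial cells from rat cremaster muscle explants, grown in DMEM with 20% fetal calf serum and used at confluence after subculture. Incubated 48 h at 37 °C in 5% CO2 without LPS, with coumarin compounds or L-NAME at 100 µM. Nitrite in supernatant measured by Griess reaction at 550 nm. Mean ± s.e.m. of 4 independent assays.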
A general note: Nitrite, measured by Griess reagent, commonly stands in for NO production.

Series [2] relates to Neutrophil. Nature of the series: Antiinflammatory activity in Wistar rat neutrophils assessed as reduction of TNFalpha production at 100 uM after 18 hrs by ELISA. It is filed as functional, cell-based. The method, boiled down:
(§1)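 Rat peritoneal neutrophils elicited by intraperitoneal oyster glycogen, 1 × 10⁶ cells, incubated 18 h at 37 °C in 5% CO2 in medium alone (basal) or with LPS, with compounds in HBSS added at the same time. Supernatant frozen at −80 °C. TNF-α and PGE2 quantified by ELISA in pg/ml. Compared against HBSS-treated cells. Mean ± s.e.m. of 4 independent assays.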
(In an ELISA, binding on a coated surface is turned into a signal by an enzyme label.)

Series [3] has as its system Neutrophil. Nature of the series: Antiinflammatory activity in Wistar rat neutrophils assessed as inhibition of LPS-stimulated TNFalpha production at 1000 uM after 18 hrs by ELISA. The format is functional, cell-based. The method, boiled down:
as §1

Series [4] can be described thus: Induction of necrosis in Wistar rat neutrophils. The format is cell-based. The note with it: neutrophil.
The test system of series [5] is Neutrophil. Nature of the series: Inhibition of iNOS expression in Wistar rat neutrophils assessed as reduction of NO production after 18 hrs by Western blot analysis. The format is functional, cell-based. In a few lines:
(§2)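 Glycogen-elicited Wistar rat neutrophils, 1 × 10⁶ cells, incubated 18 h with LPS plus compound or control. Protein: homogenate in 50 mM Tris pH 7.4 with PMSF, 50 µg run on 7% SDS-PAGE, blocked with casein, mouse monoclonal anti-iNOS at 500 ng/mL, HRP chemiluminescence, densitometry normalized to β-actin. mRNA: real-time PCR against GAPDH, quantified by the Liu and Saint method. Mean ± s.e.m. of 4 independent assays.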
(In general: In western blotting, separated proteins are transferred to a membrane and probed.)

In series [6] the test system is Neutrophil. Nature of the series: Inhibition of LPS-induced cytoplasmic iNOS expression in Wistar rat neutrophils assessed as decrease in protein level after 18 hrs by Western blot analysis. It is filed as functional, cell-based. The method, boiled down:
as §2

In series [7] the test system is Neutrophil. Nature of the series: Inhibition of LPS-induced iNOS expression in Wistar rat neutrophils assessed as reduction of NO production after 18 hrs by Western blot analysis. The format is functional, cell-based. The method, boiled down:
as §2

In series [8] the target is Nitric oxide synthase, inducible (Rattus norvegicus) (UniProt Q06518). Nature of the series: Inhibition of iNOS in LPS-stimulated Wistar rat neutrophils assessed as decrease in total NOS activity at 100 uM after 18 hrs by enzymatic assay. In a few lines:
(§3)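 Neutrophils treated 18 h with LPS and compound, then homogenized in cold 50 mM Tris-HCl pH 7.4 with 1 mM PMSF and 1 mM L-citrulline. Homogenates incubated 30 min at 37 °C with 1 mM NADPH. Activity expressed as pmol L-citrulline/min/mg protein, with protein by Bradford. Calcium-independent (iNOS) activity defined by omitting CaCl2 and adding 1 mM EGTA; 1 mM L-NAME used as control. Mean ± s.e.m., n = 4.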

The test system of series [9] is Neutrophil. Nature of the series: Inhibition of LPS-induced iNOS gene expression in Wistar rat neutrophils assessed as decrease in mRNA level after 18 hrs by real-time PCR analysis. The format is functional, cell-based. In a few lines: as §2
The target of series [10] is Nitric oxide synthase, inducible (Rattus norvegicus) (UniProt Q06518). Nature of the series: Inhibition of iNOS activity in LPS-stimulated Wistar rat neutrophils at 100 uM after 18 hrs by enzymatic assay. In a few lines: as §3
Chain of Nitric oxide synthase, inducible (Rattus norvegicus) (Q06518 whole entry): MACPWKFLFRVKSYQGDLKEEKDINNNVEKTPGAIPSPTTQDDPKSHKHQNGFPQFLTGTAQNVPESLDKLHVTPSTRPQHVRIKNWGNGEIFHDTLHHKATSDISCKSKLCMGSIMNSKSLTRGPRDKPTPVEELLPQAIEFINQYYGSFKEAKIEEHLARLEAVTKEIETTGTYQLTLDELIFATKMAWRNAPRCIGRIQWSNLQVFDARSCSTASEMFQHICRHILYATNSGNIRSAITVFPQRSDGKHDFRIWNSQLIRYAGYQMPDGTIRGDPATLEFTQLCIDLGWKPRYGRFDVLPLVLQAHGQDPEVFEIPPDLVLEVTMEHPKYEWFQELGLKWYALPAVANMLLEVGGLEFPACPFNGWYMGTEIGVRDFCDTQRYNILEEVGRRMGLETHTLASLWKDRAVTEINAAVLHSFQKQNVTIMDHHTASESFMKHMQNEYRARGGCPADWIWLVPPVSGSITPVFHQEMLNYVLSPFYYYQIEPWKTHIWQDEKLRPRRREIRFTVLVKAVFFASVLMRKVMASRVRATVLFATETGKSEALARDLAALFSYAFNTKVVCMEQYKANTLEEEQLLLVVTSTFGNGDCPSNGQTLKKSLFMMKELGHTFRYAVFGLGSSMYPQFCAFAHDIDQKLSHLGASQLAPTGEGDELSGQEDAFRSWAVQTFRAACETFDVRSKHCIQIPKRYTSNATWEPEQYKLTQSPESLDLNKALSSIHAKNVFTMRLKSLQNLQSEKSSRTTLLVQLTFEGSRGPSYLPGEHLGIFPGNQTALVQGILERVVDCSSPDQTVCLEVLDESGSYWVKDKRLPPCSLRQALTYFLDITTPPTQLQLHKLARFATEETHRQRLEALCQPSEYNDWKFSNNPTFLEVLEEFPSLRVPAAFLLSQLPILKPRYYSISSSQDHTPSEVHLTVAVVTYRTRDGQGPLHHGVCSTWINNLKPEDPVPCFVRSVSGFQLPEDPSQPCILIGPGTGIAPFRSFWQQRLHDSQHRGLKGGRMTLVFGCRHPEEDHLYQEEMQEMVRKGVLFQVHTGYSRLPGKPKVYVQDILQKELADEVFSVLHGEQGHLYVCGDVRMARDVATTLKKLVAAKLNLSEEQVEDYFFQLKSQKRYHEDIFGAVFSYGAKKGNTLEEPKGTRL
Series [11] concerns Neutrophil. Nature of the series: Antiinflammatory activity in Wistar rat neutrophils assessed as reduction of LPS-stimulated TNFalpha production at 100 uM after 18 hrs by ELISA. The format is functional, cell-based. In a few lines:
as §1

The nature of series [12]: Induction of apoptosis in Wistar rat neutrophils. It is filed as cell-based. As to conditions: neutrophil.
The subject of series [13] is Neutrophil. Nature of the series: Antiinflammatory activity in Wistar rat neutrophils assessed as inhibition of LPS-stimulated PGE2 production at 100 uM after 18 hrs by ELISA. It is filed as functional, cell-based. In a few lines: (§4)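 Glycogen-elicited peritoneal neutrophils from male Wistar rats, 1 × 10⁶ cells, 18 h at 37 °C in 5% CO2 with or without E. coli LPS (serotype 026:B6). Compounds given at the same time, dissolved in HBSS; HBSS-treated cells serve as control. Nitrite measured by Griess reaction (absorbance at 550 nm, 10 min). PGE2 measured by ELISA in supernatant stored frozen at −80 °C. Mean ± s.e.m. of 4 independent assays.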

Series [14] deals with Neutrophil. Nature of the series: Antiinflammatory activity in Wistar rat neutrophils assessed as inhibition of LPS-stimulated PGE2 production at 1000 uM after 18 hrs by ELISA. The format is functional, cell-based. In a few lines:
as §4

The test system of series [15] is Rattus norvegicus. Nature of the series: Antiinflammatory activity in LPS-induced rat subcutaneous dorsal inflamed tissue assessed as reduction of neutrophil recruitment at 50 mg/kg, ip after 4 hrs post LPS challenge by Giemsa staining. It is filed as functional, organism-based. Further details: dose 50 mg/kg. The method, boiled down: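 Rat dorsal air pouch: 10 mL sterile air injected subcutaneously, refilled with 10 mL on day 7. On day 10, 50 mg/kg in 1 mL sterile PBS was given intraperitoneally (per methods) at the same time as LPS (1.5 mg/mL) was injected into the pouch; controls got PBS. Exudate leukocytes were counted 4 h later by Neubauer chamber and dyed smears. Mean ± s.e.m., 3 animals/group.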

Series [16] can be described thus: Cytotoxicity against Wistar rat neutrophils assessed as cell viability. It is filed as cell-based, Neutrophil. The note with it: read-out: Activity.
Series [17] concerns Neutrophil. Nature of the series: Antiinflammatory activity in Wistar rat neutrophils assessed as inhibition of LPS-stimulated NO production at 10 to 100 uM after 18 hrs by Griess method. It is filed as functional, cell-based. The method, boiled down:
as §4

Series [18] is described as follows: Induction of TNFalpha production in Wistar rat neutrophils at 100 uM after 18 hrs by ELISA relative to vehicle-treated control. The format is cell-based. As to conditions: neutrophil. The method, boiled down:
as §1

Series [19] in a line: Inhibition of LPS-stimulated NO production in Wistar rat neutrophils at 10 uM after 18 hrs by Griess method. The note with it: neutrophil.
The nature of series [20]: Induction of PGE2 production in Wistar rat neutrophils at 100 uM after 18 hrs by ELISA. The note with it: neutrophil. The format is cell-based. The method, boiled down:
as §1

In the case of `COC(=O)[C@@H](N)CCCNC(=N)N[N+](=O)[O-]`, the inhibition entry in series [1] is “Active”.

For the molecule `O=c1oc2ccccc2cc1-c1cn(-c2ccccc2)nn1`, the result in [2] and in [11] was inactive. Further, the inhibition result in series [3], in [1], in [13] and in [14] was “inactive” each time. Further, the Activity entry in [4] and in series [12] was “Non-toxic” each time. For the same molecule, the inhibition result in series [5], in series [6], in series [7], in series [8], in series [9] and in series [10] was “Active” in each case. In addition, the inhibition entry in series [17] is “Active”. Moreover, the result in series [15] was Active. Besides, the viability in series [16] was above 90%.

Regarding `CCCCCCn1cc(-c2cc3ccccc3oc2=O)nn1`, the result in series [2] and in series [11] was inactive. Besides, the inhibition entry in [3], in [13] and in series [14] was “inactive” each time. Moreover, the Activity result in series [4] was “Non-toxic”; in [18], “Toxic”; in series [12], “Non-toxic”; in series [19], “Toxic”. Moreover, the inhibition entry in series [5], in [7], in [8], in series [10] and in [1] was “Active” throughout. Further, in [16], the viability is above 90%.

For the molecule `CCCCCCCCCCn1cc(-c2cc3ccccc3oc2=O)nn1`, the outcome in [2] and in series [11] was inactive. Besides, the inhibition result in series [3], in series [1], in [13] and in [14] was “inactive” throughout. The results for the Activity entry in [4], in series [12] and in series [20] were “Non-toxic”, “Non-toxic” and “Toxic”, respectively. Besides, the inhibition entry in [5], in [7], in series [8], in series [10] and in [17] was “Active” in each case. Further, the viability in series [16] is above 90%.

As for `N=C(N)NN`, the result in [15] was Active.

Take `CCCCCCCCn1cc(-c2cc3ccccc3oc2=O)nn1`: the result in series [2] and in series [11] was inactive. Also, the inhibition entry in series [3], in series [1], in [13] and in [14] was “inactive” in each case. Further, the Activity entry in series [4] is given as “Non-toxic”; in series [12], “Non-toxic”; in series [20], “Toxic”. Besides, the inhibition result in series [5], in series [7], in series [8], in series [10] and in series [17] was “Active” each time. Further, the viability in series [16] is above 90%.
